This is a sample that favours compounds with a hit; in the whole collection about 3.8% have one here.
hERG protect: compounds protecting human hERG from proarrhythmic drug block; AID 1511; Q12809; 310,000 tested, 0.51% active; CHO-hERG, FluxOR thallium flux, dofetilide IC70 present; activation (rescue from dofetilide block), less the hit threshold, % at 10 µM;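 active = activation above the mean of controls blocked by dofetilide plus 5 SD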;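 note: thallium influx through hERG after potassium depolarization seen as dye fluorescence rise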
KCNK9 block: inhibitors of human KCNK9 two-pore domain potassium channel | Q9NPC2 | HEK293 KCNK9, FluxOR thallium flux fluorescence; hits give low values | B-score at 10 µM | 310,000 tested, 1.2% active;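 active = ratio B-score over 3 SD below the library mean, with starting fluorescence within 5 SD of its mean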;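 note: negative B-score means less thallium flux so channel inhibition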
Target sequence (Q9NPC2 whole entry, looked up, the tested form may be a part): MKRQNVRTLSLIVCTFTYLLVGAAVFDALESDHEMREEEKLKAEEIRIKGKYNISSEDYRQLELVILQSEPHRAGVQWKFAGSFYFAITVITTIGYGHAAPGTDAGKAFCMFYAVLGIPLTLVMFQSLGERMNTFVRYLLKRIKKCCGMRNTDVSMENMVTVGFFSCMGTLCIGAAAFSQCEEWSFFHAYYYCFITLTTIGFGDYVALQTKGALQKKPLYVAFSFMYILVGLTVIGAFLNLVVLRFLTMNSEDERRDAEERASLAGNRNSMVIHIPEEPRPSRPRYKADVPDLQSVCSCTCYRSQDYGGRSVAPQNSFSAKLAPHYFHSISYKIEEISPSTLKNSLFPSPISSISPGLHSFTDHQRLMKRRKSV
KCNK3 block: human KCNK3 channel inhibition, primary screen; AID 602410; CHO-KCNK3 thallium flux, FluxOR fluorescence; hits give low values; 340,000 tested, 0.84% active; O14649; B-score at 10 µM;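 active = B-score under library mean minus 4 SD, starting fluorescence ratio at most library mean plus 5 SD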;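 note: more negative B-score means stronger inhibition of thallium flux through KCNK3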
KCNQ1 block: inhibitors of human KCNQ1 potassium channel; CHO-K1 KCNQ1, FluxOR thallium flux fluorescence; hits give high values; 310,000 tested, 1.3% active; P51787; B-score at 10 µM;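 active = compounds whose thallium flux B-score, printed positive for inhibition, exceeds three library SD while starting fluorescence stays within three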;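 note: channel opened by potassium depolarization with thallium stimulus after 20 min compound exposure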
Kir21 block: blocks the mouse Kir2.1 inward-rectifier potassium channel | HEK293-Kir2.1, FluxOR thallium flux fluorescence; hits give low values | B-score at 10 µM | 310,000 tested, 0.85% active;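 active = fluorescence ratio B-score at or below minus 3 SD of library scores, with starting-brightness B-score within 2 SD, cut at about -4.2 in these data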;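 note: channel flux triggered by added potassium and thallium sulfate stimulus; B-score of peak minus minimum fluorescence over baseline after thallium stimulus; more negative B-score means stronger Kir2.1 block with less thallium influx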
KCNQ1 pot: human KCNQ1 channel potentiation or activation. P51787. CHO-K1 KCNQ1, thallium flux FluxOR fluorescence; hits give high values. B-score at 10 µM. 310,000 tested, 0.35% active. AID 2648;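 active = fluorescence ratio B-score, a plate-corrected score, at least three library SD, with initial intensity B-score within 5 SD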
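Assay system: CHO-K1 cells stably expressing KCNQ1. Medium: assay buffer for compound exposure, DMSO matched across wells. Timing: 37 °C overnight plating, 90-min dark dye load, 20-min compound pretreatment. Signal: kinetic FluxOR fluorescence, 10 s baseline plus 110 s post-stimulus.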
Each line names hits and unclear results; the compound was inactive in the other large screens.

CCN(C(=O)c1ccc(Cl)cc1[N+](=O)[O-])c1ccccc1C	Kir21 block -5
CCOc1cc(CNC2CCCC2)cc(Cl)c1OCc1ccccc1	Kir21 block -8.8
CC(=O)Nc1ccc(S(=O)(=O)c2cc(O)ccc2O)cc1	none
CCOP(=O)(OCC)c1nc(-c2ccc(C)cc2)oc1N1CCOCC1	none
CCn1c(SCC(=O)Nc2cccc(S(=O)(=O)N(C)c3ccccc3)c2)nnc1C1CC1	none (no result: hERG protect, KCNK9 block, KCNQ1 block, Kir21 block, KCNQ1 pot)
O=[N+]([O-])c1ccc(NNC(=S)Nc2ccc(F)cc2)cc1	KCNQ1 block 7
NS(=O)(=O)c1ccc(CNC(=O)c2sccc2-c2ccccc2)cc1	none
CCC(C(=O)OC(C)C(=O)Nc1ccc(Cl)cn1)c1ccccc1 (stereo not drawn)	Kir21 block -5.8
COc1ccc(C(=O)COC(=O)c2ccccc2NS(=O)(=O)c2ccc(O)c([N+](=O)[O-])c2)cc1	KCNQ1 block 9
Nc1nccnc1C(=O)OCC(=O)NCCc1ccc(S(N)(=O)=O)cc1	none
O=C(c1ccc(N2CCCCCC2)c([N+](=O)[O-])c1)N1CCc2ccccc21	KCNK9 block -7.4 (no result: KCNK3 block)
Cc1cc(C)c(C(=O)NC2CCCc3c2cnn3-c2ccc(C)c(C)c2)c(=O)[nH]1 (stereo not drawn)	none
O=C(COc1cccc2ccccc12)N/N=C/c1ccccc1OCc1ccc(C(=O)O)cc1	KCNQ1 block 11
Cc1ccc(CNC(=O)c2ccc(Cn3nc(C)c(Cl)c3C)o2)cc1	KCNK9 block -6.96, Kir21 block -9
COc1ccc(C)cc1-n1nnnc1SCC1CCCCO1 (stereo not drawn)	Kir21 block -4.7
O=C(NCCCN1CCOCC1)c1ccc2c(c1)N(Cc1c(F)cccc1Cl)C(=O)CS2	none
Cc1scc(-c2n[nH]c(=S)n2Cc2ccccc2)c1C	none
COc1ccc(-c2nn(-c3ccccc3)cc2/C=C/C(=O)N(C)CC(=O)Nc2cccc(F)c2)cc1OC	KCNK3 block -10.4 (no result: hERG protect, KCNK9 block, KCNQ1 block, Kir21 block, KCNQ1 pot)
Cc1ccc(NC(=O)C2=C(c3ccccc3)S(=O)(=O)CCS2(=O)=O)cc1	Kir21 block -5.7
COc1ccc(Nc2nc(N)nc(CN3CCC(Cc4ccccc4)CC3)n2)cc1	Kir21 block -4.4
CCSc1ccccc1C(=O)NCCCn1ccnc1	hERG protect 4.8
O=C1CCCCN1CCC(=O)N1CCCC(Nc2ccccc2)C1 (stereo not drawn)	none
Cc1cccc(C(=O)N=c2c(C#N)cc3c(=O)n4cccc(C)c4nc3n2Cc2ccco2)c1	KCNQ1 block 7
Cc1ccc(C(=O)Nc2cccnc2Oc2ccc(Cl)cc2)cc1	none
CCCCOc1ccc(C(=O)Nc2ccc(S(=O)(=O)Nc3cc(C)on3)cc2)cc1OC	hERG protect 4.9
O=C(COc1ccc(Cl)cc1)NNC(=O)c1ccccc1C(=O)O	none
Cc1ccc(S(=O)(=O)NC(C(=O)Oc2ccc3ccc(=O)oc3c2)c2ccccc2)cc1 (stereo not drawn)	none
Oc1c(Br)cc(Br)cc1/C=N/c1nc2c(s1)CCCC2	KCNQ1 pot 13
CC(=O)c1cccc(NC(=O)NNC(=O)CCC(=O)Nc2ccc(C)c(C)c2)c1	none
COc1cccc(CN2CCN(CCCc3ccccc3)C(CCO)C2)c1O (stereo not drawn)	none
CCOC(=S)NC(=O)c1sc2ccccc2c1Cl	hERG protect 22.2, KCNQ1 pot 96
CCc1ccc(C(C)NC(=O)C2(C)CC2(Br)Br)cc1 (stereo not drawn)	hERG protect 4.9
COc1ccc(/C=C(/NC(=O)/C=C/c2ccccc2)C(=O)NCCCCCC(=O)O)cc1	none
COCCn1c(=S)[nH]c2sc3c(c2c1=O)CCC(C)C3 (stereo not drawn)	hERG protect 27.3, KCNQ1 pot 60
O=C(CN1CCSC1=O)Nc1ccc(N2CCOCC2)cc1	none (no result: hERG protect, KCNK9 block, KCNQ1 block, Kir21 block, KCNQ1 pot)
Cc1ccc2nc(CCc3nc4ccc(C)cc4[nH]3)[nH]c2c1	Kir21 block -4.36
O=C(NCC(=O)N1CCN(C(c2ccccc2)c2ccccc2)CC1)c1ccc(Br)o1	none
O=C(CCSc1ccccn1)c1ccccc1	none
S=C(NCCc1ccccc1)Nc1ccc(Br)cc1	none
Cc1cc(C)c(NC(=O)CNC(=O)CN(C)Cc2ccc(Br)s2)c(C)c1	none (no result: hERG protect, KCNK9 block, KCNQ1 block, Kir21 block, KCNQ1 pot)
c1cc2c(cc1C1CCCCC1)c1c3n2CCCNC3CCC1 (stereo not drawn)	Kir21 block -4.3
Cn1c(-c2cccc(Br)c2)cnc1NCc1ccccc1O	Kir21 block -6.21
CC(=O)N(c1nc(CCl)cs1)c1c(C)cc(C)cc1C	none
CC(C)NC(=NCc1ccc(Cl)cc1Cl)Nc1ccccc1	KCNQ1 block 6
Oc1c(Br)cc(Br)cc1C=NCc1ccc(F)cc1	KCNQ1 pot 12
COc1ccc(OC)c(NC(=O)C(=O)NNC(=O)COc2ccc(Br)cc2C)c1	hERG protect 104, KCNQ1 pot 66
Cc1cccc(OCCC(=O)Nc2ccc(C)c(S(=O)(=O)N3CCOCC3)c2)c1	none (no result: hERG protect, KCNK9 block, KCNQ1 block, Kir21 block, KCNQ1 pot)
Cc1ccc(OCC(=O)NNC(=O)C(=O)NC(C)(C)C)cc1	KCNQ1 pot 8
COc1cccc(-c2nnc(Nc3nc4c(F)cccc4s3)o2)c1	hERG protect 39.7, KCNQ1 pot 35
COc1cccc2sc(Nc3nnc(-c4ccccc4Cl)o3)nc12	hERG protect 8.7, KCNQ1 pot 15
CCc1ccc(/C=C2\Oc3c(ccc(O)c3CN3CCN(C)CC3)C2=O)cc1	KCNQ1 block 8
c1ccc(CN2CCN(CCOCCOc3cccc4ccccc34)CC2)cc1	Kir21 block -14.4
O=S(=O)(NCC(c1ccco1)N1CCN(c2ccccc2F)CC1)c1ccccc1 (stereo not drawn)	KCNK9 block -6.9
OC(CNC1CCCc2ccccc21)COc1c(Cl)cccc1Cl (stereo not drawn)	Kir21 block -8.9
O=C(c1cc(COc2ccc(F)cc2Cl)on1)N1CCc2sccc2C1	none
CCOc1ccc(OCCCC(=O)NCCc2ccc(OC)cc2)cc1	none
Clc1ccc2c(N/N=C/c3cccc(Br)c3)ccnc2c1	KCNQ1 block 9
CCN(CC1CCCN(CCc2cccc(F)c2)C1)C(=O)c1ccc(CSC)o1 (stereo not drawn)	none
S=c1nc(-c2ccccc2)[nH]c2ccc(Br)cc12	hERG protect 59, KCNQ1 pot 101
Cc1c(NC(=O)c2cnc(Cl)c(Cl)c2)c(=O)n(-c2ccccc2)n1C	none
O=C(Cc1ccccc1)N/N=C/c1cc(Br)cc(Br)c1O	none
O=C(c1sc2ccccc2c1Cl)N(Cc1ccccc1Cl)C1CCS(=O)(=O)C1 (stereo not drawn)	KCNK9 block -6.79
COc1ccc(S(=O)(=O)N2CCOCC2)cc1NC(=O)COc1ccc(C(C)=O)cc1OC	none (no result: hERG protect, KCNK9 block, KCNQ1 block, Kir21 block, KCNQ1 pot)
Cc1cc(=O)oc2cc(OCC(=O)OCC(=O)Nc3c(C)n(C)n(-c4ccccc4)c3=O)ccc12	none
COC(=O)CC(NC(=S)NC(=O)c1ccccc1)c1ccc(Br)cc1 (stereo not drawn)	none
Cc1nc2c(ccc3nc(NC(=O)Cc4cccc5ccccc45)sc32)s1	none
Cc1ccc(NC(=O)CSCC(=O)Nc2ccccc2N2CCCC2)cc1	Kir21 block -6.66
